In brackets after ≈: the same amount, converted by molar mass.

This passage reports GI50 and MIC results from ChEMBL document CHEMBL3112463, “Synthesis and biological activity of polyalthenol and pentacyclindole analogues” (2014).

Assay type in all cases: functional
One test concerns T47D. The test can be described thus: Antiproliferative activity against human T47D cells assessed as growth inhibition after 48 hrs by SRB assay. In outline:
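T-47D cells grown at 37 °C, 5% CO₂ in serum- and 2 mM L-glutamine-containing medium. Trypsinized, viability >97% by trypan blue, seeded at 15,000 cells/well. Compounds added day 1 in triplicate dilutions (DMSO vehicle 0.25% v/v as control) for 48 h. Cold 50% TCA fixation 60 min at 4 °C, SRB read at 492 nm with blank correction.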

Another test has as its system WiDr. The test can be described thus: Antiproliferative activity against human WiDr cells assessed as growth inhibition after 48 hrs by SRB assay. In outline: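 WiDr cells seeded at 20,000 cells/well after trypsinization into antibiotic-containing medium (trypan blue viability >97%). Culture at 37 °C, 5% CO₂ with foetal calf serum and 2 mM L-glutamine. Exposure to triplicate compound dilutions from DMSO stocks (0.25% v/v DMSO control) started day 1, lasting 48 h. Fixed with ice-cold 50% TCA, 60 min at 4 °C, then SRB, OD 492 nm background-subtracted.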
On the technique in general: Sulforhodamine B stains cellular protein and so reports cell mass.

Test [1] can be described thus: Antiproliferative activity against human HBL100 cells assessed as growth inhibition after 48 hrs by SRB assay. The conditions noted are these: HBL-100, 48 h. In short, it runs like this: (§1)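 Cells maintained at 37 °C, 5% CO₂ in medium with foetal calf serum and 2 mM L-glutamine. Trypsinized into antibiotic medium, >97% viable by trypan blue, plated at 10,000 cells/well. Triplicate dilutions from DMSO stocks (0.25% v/v DMSO control) added on day 1 for 48 h. TCA fixation (50%, 4 °C, 60 min), SRB stain, OD 492 nm corrected for medium-only blank.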

The test system of a further test is HeLa. The test can be described thus: Antiproliferative activity against human HeLa cells assessed as growth inhibition after 48 hrs by SRB assay. In outline: as §1
Another test relates to A549. In words: Antiproliferative activity against human A549 cells assessed as growth inhibition after 48 hrs by SRB assay. The conditions noted are these: A549, 48 h. In short, it runs like this: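 Cells kept in medium with foetal calf serum and 2 mM L-glutamine at 37 °C, 5% CO₂. Trypsinized, resuspended in penicillin/streptomycin medium, >97% trypan blue viability, seeded at 10,000 cells/well. Compounds from DMSO stocks (0.25% v/v DMSO control), triplicate dilutions, added day 1 for 48 h. Fixed with cold 50% TCA for 60 min at 4 °C, then SRB staining, OD 492 nm, background corrected.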

Another test deals with SW1573. In words: Antiproliferative activity against human SW1573 cells assessed as growth inhibition after 48 hrs by SRB assay. The note with it: SW1573, 48 h. In short, it runs like this:
as §1

The next test deals with Staphylococcus aureus. In words: Antimicrobial activity against Staphylococcus aureus ATCC 29213 after 24 hrs by broth microdilution method. The note with it: ATCC 29213, 24 h. In short, it runs like this: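 Bacteria grown on nutrient agar at 35–37 °C for 24 h, then suspended in normal saline to approx. […] by matching to 0.5 McFarland standard. Broth microdilution in Mueller Hinton broth with growth and sterility controls, compounds first dissolved in DMSO.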

Usually GI50 stands for the concentration at which growth is held to half of that of the control. In the case of `COC(=O)[C@@]1(C)CCC=C2[C@@H]1CC[C@@H](C)[C@]2(C)Cc1c[nH]c2ccc(Br)cc12`, the GI50 with T47D amounted to 16 µM; with WiDr it was 20 µM; in test [1], 16 µM; in the test on HeLa, 10 µM; in the test with A549, 15 µM; with SW1573, 12 µM.

Turning to `COC(=O)[C@@]1(C)CCC=C2[C@@H]1CC[C@@H](C)[C@]2(C)Cc1c[nH]c2ccc(F)cc12`, the GI50 was determined as 3.9 µM in the test on T47D; 8 µM in the test on WiDr; 4.8 µM in test [1]; 3.7 µM with HeLa; 6.2 µM with A549; 7.3 µM with SW1573.

Regarding `COC(=O)[C@@]1(C)CCC=C2[C@@H]1CC[C@@H](C)[C@]2(C)Cc1c[nH]c2ccc(OC)cc12`, the GI50 in the test on T47D amounted to 3.7 µM; with WiDr it was 5.7 µM; in test [1], 2.1 µM; with HeLa, 1.2 µM; in the test with A549, 2.2 µM; in the test with SW1573, 1.3 µM.

For the compound `COC(=O)[C@@]1(C)CCC=C2[C@@H]1CC[C@@H](C)[C@]2(C)Cc1c[nH]c2ccc(C(F)(F)F)cc12`, the GI50 stood at 15 µM with T47D; 18 µM in the test on WiDr; 15 µM in test [1]; 11 µM in the test with HeLa; 15 µM with A549; 14 µM in the test with SW1573.

Turning to `COC(=O)[C@@]1(C)CCC=C2[C@@H]1CC[C@@H](C)[C@]2(C)Cc1c(C)[nH]c2ccccc12`, the GI50 is 17 µM in the test with T47D; 19 µM in the test on WiDr; 14 µM in test [1]; 11 µM in the test on HeLa; 15 µM with A549; 14 µM in the test with SW1573.

On to `COC(=O)[C@@]1(C)CCC=C2[C@@H]1CC[C@@H](C)[C@]2(C)Cc1c(C)[nH]c2ccc(Br)cc12`, for which the GI50 in the test with T47D was 16 µM; with WiDr it was 15 µM; in test [1], 15 µM; with HeLa, 11 µM; in the test with A549, 15 µM; in the test with SW1573 it was 14 µM.

Take `COC(=O)[C@@]1(C)CCC=C2[C@@H]1CC[C@@H](C)[C@]2(C)Cc1c(C)[nH]c2ccc(Cl)cc12`: the GI50 with T47D stood at 17 µM; in the test with WiDr, 18 µM; in test [1] it was 15 µM; in the test on HeLa it was 12 µM; with A549, 17 µM; in the test on SW1573, 14 µM.

Take `COC(=O)[C@@]1(C)CCC=C2[C@@H]1CC[C@@H](C)[C@]2(C)Cc1c(C)[nH]c2ccc(F)cc12`: the GI50 came to 15 µM with T47D; 17 µM in the test on WiDr; 14 µM in test [1]; 11 µM in the test on HeLa; 15 µM in the test with A549; 12 µM in the test on SW1573.

For `COC(=O)[C@@]1(C)CCC=C2[C@@H]1CC[C@@H](C)[C@]2(C)Cc1c(C)[nH]c2ccc(OC)cc12`, the GI50 amounted to 21 µM in the test with T47D; 17 µM with WiDr; 16 µM in test [1]; 12 µM with HeLa; 16 µM in the test on A549; 15 µM in the test with SW1573.

One may read the MIC as the least concentration at which growth counts as inhibited. Higher therefore signals a need for much substance. Regarding `COC(=O)[C@@]1(C)CCC=C2[C@@H]1CC[C@@H](C)[C@]2(C)Cc1c(C=O)[nH]c2ccccc12`, the GI50 was 17 µM in the test with T47D; 20 µM in the test on WiDr; 7.5 µM in test [1]; 4.4 µM in the test on HeLa; 45 µM in the test with A549; 7.9 µM with SW1573. The compound further came in with an MIC in the test with Staphylococcus aureus of 50 µM (≈ 19.7 µg/mL).

Regarding `Cc1c(C[C@]2(C)C3=CCC[C@](C)(C(=O)O)[C@H]3CC[C@H]2C)c2cc(Cl)ccc2n1C(c1ccccc1)c1ccccc1`, the GI50 in the test with T47D stood at 13 µM; in the test on WiDr it was 16 µM; in test [1], 13 µM; in the test on HeLa, 5.5 µM; in the test with A549 it was 9.1 µM; in the test on SW1573, 13 µM.

As to `COC(=O)[C@@]1(C)CC[C@@H]2C3=C1CC[C@@H](C)[C@]3(C)Cc1c2[nH]c2ccccc12`, the GI50 in the test with T47D stood at 3.4 µM; with WiDr it was 4 µM; in test [1], 3.5 µM; with HeLa it was 3.2 µM; in the test on A549, 4.6 µM; in the test on SW1573 it was 8.3 µM.

Turning to `COC(=O)[C@@]1(C)CC[C@@H]2C3=C1CC[C@@H](C)[C@]3(C)Cc1c2[nH]c2ccc(C)cc12`, the GI50 in the test with T47D was 16 µM; with WiDr it was 19 µM; in test [1], 11 µM; with HeLa, 11 µM; in the test with A549 it was 16 µM; in the test with SW1573, 15 µM.

In the case of `COC(=O)[C@@]1(C)CC[C@@H]2C3=C1CC[C@@H](C)[C@]3(C)Cc1c2[nH]c2ccc(OC)cc12`, the GI50 came to 6.5 µM with T47D; 1.2 µM with WiDr; 5 µM in test [1]; 3.9 µM in the test with HeLa; 7.7 µM with A549; 5.9 µM in the test on SW1573.

As for `COC(=O)[C@@]1(C)CCC=C2[C@@H]1CC[C@@H](C)[C@]2(C)Cc1c[nH]c2ccccc12`, the GI50 with T47D is 4.2 µM; with WiDr it was 8.7 µM; in test [1], 4.5 µM; in the test on HeLa it was 3.6 µM; with A549, 5 µM; with SW1573, 7.3 µM.
